Source: ChEMBL document CHEMBL1649155, “Antimicrobial activity of curcumin against Helicobacter pylori isolates from India and during infections in mice” (2009)
≈ marks a conversion by molar mass, not a printed value. Calls of active or inactive are those of the source. The rule behind the calls is not given here.

Tests used:
[1] = system: Helicobacter pylori; experiment: Antimicrobial activity against Helicobacter pylori ATCC 43504 by agar dilution method; type: functional
Method in brief: (§1)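 Agar dilution on BHI agar with 5% horse serum. Isolates were grown 3 days under microaerophilic conditions and restreaked for 24 h. Cells were suspended in PBS to OD600 0.1, and 10 μl was spotted onto agar with curcumin at final 50–5 μg/ml (DMSO stock). Plain and DMSO-containing agar served as growth controls. Plates ran 5 days at 37°C microaerophilic. MIC is the lowest concentration with no visible growth.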

[2] = system: Helicobacter pylori; experiment: Antimicrobial activity against Helicobacter pylori clinical isolate by agar dilution method; type: functional; method in brief: as §1
[3] = system: Helicobacter pylori; experiment: Antimicrobial activity against Helicobacter pylori SS1 infected in C57BL/6 mouse assessed as inhibition of inflammatory cell infiltration at 25 mg/kg, po administered 2 weeks post infection for 7 days measured after 1 week; type: functional, organism-based; parameters: dose 25 mg/kg
Method in brief: (§2)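 C57BL/6 mice were inoculated intragastrically with SS1, with PBS controls. Two weeks after the final inoculation, curcumin 25 mg/kg was fed orally for 7 consecutive days before sacrifice. Body and pyloric stomach tissue was formalin-fixed and paraffin-embedded, and 5 μm sections were stained with hematoxylin and eosin and examined at ×10 and ×20.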

[4] = system: Helicobacter pylori; experiment: Antimicrobial activity against Helicobacter pylori PG139 by agar dilution method; type: functional; method in brief: as §1
[5] = system: Helicobacter pylori; experiment: Antimicrobial activity against Helicobacter pylori SS1 infected in C57BL/6 mouse assessed as inhibition of disruption in submucosal and muscularis mucosal layer of gastric tissue at 25 mg/kg, po administered 2 weeks post infection for 7 days measured after 1 week; type: functional, organism-based; parameters: dose 25 mg/kg; details: Stomach; method in brief: as §2
[6] = system: Helicobacter pylori; experiment: Antimicrobial activity against Helicobacter pylori SS1 infected in C57BL/6 mouse assessed as decrease in glandular atrophy at 25 mg/kg, po administered 2 weeks post infection for 7 days measured after 1 week; type: functional, organism-based; parameters: dose 25 mg/kg; method in brief: as §2
[7] = system: Helicobacter pylori; experiment: Antimicrobial activity against Helicobacter pylori PG233 by agar dilution method; type: functional; method in brief: as §1
[8] = system: Helicobacter pylori; experiment: Antimicrobial activity against Helicobacter pylori L1675 by agar dilution method; type: functional; method in brief: as §1
[9] = Antimicrobial activity against Helicobacter pylori 26695 by agar dilution method; type: functional
[10] = system: Helicobacter pylori; experiment: Antimicrobial activity against Helicobacter pylori AM1 infected in C57BL/6 mouse assessed as decreased bacterial gene vacA expression at 25 mg/kg, po administered 2 weeks post infection for 7 days measured after 1 week by PCR; type: functional, organism-based; parameters: dose 25 mg/kg
[11] = system: Helicobacter pylori; experiment: Antimicrobial activity against Helicobacter pylori SS1 infected in C57BL/6 mouse assessed as decreased bacterial gene vacA expression at 25 mg/kg, po administered 2 weeks post infection for 7 days measured after 1 week by PCR; type: functional, organism-based; parameters: dose 25 mg/kg
[12] = system: Helicobacter pylori; experiment: Antimicrobial activity against Helicobacter pylori SS1 infected in C57BL/6 mouse assessed as restoration of epithelial layer of gastric tissue at 25 mg/kg, po administered 2 weeks post infection for 7 days measured after 1 week; type: functional, organism-based; parameters: dose 25 mg/kg; details: Stomach; method in brief: as §2
[13] = system: Helicobacter pylori; experiment: Antimicrobial activity against Helicobacter pylori PG156 by agar dilution method; type: functional; method in brief: as §1

MIC [1] [µg/mL]	MIC [2] [µg/mL]	MIC [4] [µg/mL]	MIC [7] [µg/mL]	MIC [8] [µg/mL]	MIC [9] [µg/mL]	MIC [13] [µg/mL]	Compound	Activity [3]	Activity [5]	Activity [6]	Activity [10]	Activity [11]	Activity [12]
0.03 (≈ 0.0821 µM)	0.03 (≈ 0.0821 µM)	–	–	–	–	–	CC1(C)S[C@@H]2[C@H](NC(=O)[C@H](N)c3ccc(O)cc3)C(=O)N2[C@H]1C(=O)O [AMOXICILLIN]	–	–	–	–	–	–
0.02 (≈ 0.0267 µM)	0.02 (≈ 0.0267 µM)	–	–	–	–	–	CC[C@H]1OC(=O)[C@H](C)[C@@H](O[C@H]2C[C@@](C)(OC)[C@@H](O)[C@H](C)O2)[C@H](C)[C@@H](O[C@@H]2O[C@H](C)C[C@H](N(C)C)[C@H]2O)[C@](C)(OC)C[C@@H](C)C(=O)[C@H](C)[C@@H](O)[C@]1(C)O [CLARITHROMYCIN]	–	–	–	–	–	–
15 (≈ 40.7 µM)	5 (≈ 13.6 µM)	5 (≈ 13.6 µM)	5 (≈ 13.6 µM)	50 (≈ 136 µM)	20 (≈ 54.3 µM)	30 (≈ 81.4 µM)	COc1cc(/C=C/C(=O)CC(=O)/C=C/c2ccc(O)c(OC)c2)ccc1O [CURCUMIN]	Active	Active	Active	Active	Active	Active
